Measurements published in publication PMC7346273 (ACS Omega, 2020).

Molecular target: Aβ40 (Homo sapiens, UniProt P05067)
Test: Aβ40 aggregation inhibition and fibril destabilization
Format: biochemical
Settings: synthetic peptides
Outline: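 Aβ40 was pre-treated in HFIP (1.0 mg/mL), lyophilized, stored at −20 °C, redissolved in DMSO to 5 mM and sonicated 10 min. It was diluted into PBS pH 7.5 with 0.2% SDS (100 μM final) and incubated at 37 °C for 7 days, with test compound added before incubation or to preformed aggregates. Samples were imaged by acoustic AC-mode AFM. ThT was read immediately (Aβ40 5 μM, ThT 20 μM; ex 450 nm, em 480–600 nm) with the no-Aβ40 background subtracted; mean ± SD, three independent experiments.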

Sequence of Aβ40 (P05067 672-711 limits assumed): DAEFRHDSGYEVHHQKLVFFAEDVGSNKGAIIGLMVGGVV

**Q.** For KAISFSK [Peptide P1], which “ThT fluorescence of treated Aβ40 compared to control” value (Aβ40/peptide = 10:1, 7 days, ThT 20 μM, Aβ40 5 μM) is on record?
**A.** even higher ThT fluorescence

**Q.** What about the “effect on Aβ40 aggregation (AFM)” value (Aβ40/peptide = 10:1, PBS pH 7.5 with 0.2% SDS, 37 °C, 7 days) of the same substance?
**A.** aggravated the aggregation tendency
